From ChEMBL document CHEMBL1148346, “Tiplaxtinin, a novel, orally efficacious inhibitor of plasminogen activator inhibitor-1: design, synthesis, and preclinical characterization” (J Med Chem, 2004)

Key:
[1] = molecular target: Plasminogen activator inhibitor 1 (Homo sapiens, UniProt P05121); test: Inhibition of human plasminogen activator inhibitor-1
[2] = Relative bioavailability after oral dose of compound at 3 mg/kg in dogs; type: ADME, organism-based, Canis lupus familiaris; conditions: dog, in vivo
Procedure, shortened: (§1)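 Male beagle dogs given a single oral dose of 3 mg/kg. Plasma sampled, with Cmax and half-life derived and relative bioavailability calculated.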

[3] = Apparent half-life after single intravenous bolus of 1 mg/kg in dogs; type: ADME, organism-based, Canis lupus familiaris; set-up: dose 1 mg/kg, route intravenous; conditions: dog, in vivo
Procedure, shortened: (§2)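 Male beagle dogs given a single iv bolus of 1 mg/kg. Plasma sampled, with apparent half-life, Cmax and AUC0-∞ derived.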

[4] = AUC after administration at 2000 mg/kg/day in rats; type: ADME, organism-based; conditions: rat, plasma
[5] = AUC after administration at 100 mg/kg/day in dogs; type: ADME, organism-based, Canis lupus familiaris; conditions: dog, plasma
[6] = AUC0-infinity after single intravenous bolus of 1 mg/kg in dogs; type: ADME, organism-based, Canis lupus familiaris; set-up: time infinity, dose 1 mg/kg, route intravenous; conditions: dog, plasma; procedure, shortened: as §2
[7] = Cmax after oral dose of compound at 3 mg/kg in dogs; type: ADME, organism-based, Canis lupus familiaris; set-up: dose 3 mg/kg, route oral; conditions: dog, in vivo; procedure, shortened: as §1
[8] = Half-life after oral dose of compound at 3 mg/kg in dogs; type: ADME, organism-based, Canis lupus familiaris; set-up: dose 3 mg/kg, route oral; conditions: dog, in vivo; procedure, shortened: as §1
[9] = Cmax after repeated oral dose of compound at 1 mg/kg in rats; type: ADME, organism-based; set-up: dose 1 mg/kg, route oral; conditions: rat, in vivo
Procedure, shortened: (§3)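 Male SD rats given repeated oral doses of 1 mg/kg. Plasma concentrations measured, with Cmax, half-life and AUC0-24 derived.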

[10] = Cmax after single intravenous bolus of 1 mg/kg in rats; type: ADME, organism-based; set-up: dose 1 mg/kg, route intravenous; conditions: rat, in vivo
[11] = Half-life after repeated oral dose of compound at 1 mg/kg in rats; type: ADME, organism-based; set-up: dose 1 mg/kg, route oral; conditions: rat, in vivo; procedure, shortened: as §3
[12] = Apparent half-life after single intravenous bolus of 1 mg/kg in rats; type: ADME, organism-based; set-up: dose 1 mg/kg, route intravenous; conditions: rat, in vivo
[13] = AUC0-24 after repeated oral dose of compound at 1 mg/kg in rats; type: ADME, organism-based; set-up: time < 24 hr, dose 1 mg/kg, route oral; conditions: rat, plasma; procedure, shortened: as §3
[14] = AUC0-infinity after single intravenous bolus of 1 mg/kg in rats; type: ADME, organism-based; set-up: time infinity, dose 1 mg/kg, route intravenous; conditions: rat, plasma
Canis familiaris [15] = test: Oral efficacy in dog thrombosis model at 3 mg/kg expressed as occlusion time; type: functional, Canis lupus familiaris
Procedure, shortened: (§4)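 Anesthetized dogs dosed orally, then an electrolytic injury made in the coronary artery lumen. Occlusion was taken as zero flow, and flow, occlusion time and spontaneous reperfusion were monitored over 4 h. Three dogs per group, mean ± SEM.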

Canis familiaris [16] = test: Oral efficacy in dog thrombosis model at 3 mg/kg expressed as arterial occlusion; type: functional, Canis lupus familiaris; procedure, shortened: as §4
Canis familiaris [17] = test: Oral efficacy in dog thrombosis model at 3 mg/kg expressed as spontaneous reperfusion; type: functional, Canis lupus familiaris; procedure, shortened: as §4
Rattus norvegicus [18] = test: Oral efficacy in rat thrombosis model at 1 mg/kg expressed as carotid flow reduction; type: functional
Procedure, shortened: (§5)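 Anesthetized, instrumented rats dosed orally before chemical induction of an occlusive carotid artery thrombus. Time to occlusion, carotid flow, patency and thrombus weight compared with vehicle, four rats per group, mean ± SEM.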

Rattus norvegicus [19] = test: Oral efficacy in rat thrombosis model at 1 mg/kg expressed as arterial occlusion; type: functional; procedure, shortened: as §5
Rattus norvegicus [20] = test: Oral efficacy in rat thrombosis model at 1 mg/kg expressed as occlusion time; type: functional; procedure, shortened: as §5
Rattus norvegicus [21] = test: Oral efficacy in rat thrombosis model at 1 mg/kg expressed as thrombus weight; type: functional; procedure, shortened: as §5
[22] = Cmax after single intravenous bolus of 1 mg/kg in dogs; type: ADME, organism-based, Canis lupus familiaris; set-up: dose 1 mg/kg, route intravenous; conditions: dog, in vivo; procedure, shortened: as §2
Canis familiaris [23] = test: Oral efficacy in dog thrombosis model at 3 mg/kg expressed as coronary flow reduction

Chain of Plasminogen activator inhibitor 1 (P05121 whole entry): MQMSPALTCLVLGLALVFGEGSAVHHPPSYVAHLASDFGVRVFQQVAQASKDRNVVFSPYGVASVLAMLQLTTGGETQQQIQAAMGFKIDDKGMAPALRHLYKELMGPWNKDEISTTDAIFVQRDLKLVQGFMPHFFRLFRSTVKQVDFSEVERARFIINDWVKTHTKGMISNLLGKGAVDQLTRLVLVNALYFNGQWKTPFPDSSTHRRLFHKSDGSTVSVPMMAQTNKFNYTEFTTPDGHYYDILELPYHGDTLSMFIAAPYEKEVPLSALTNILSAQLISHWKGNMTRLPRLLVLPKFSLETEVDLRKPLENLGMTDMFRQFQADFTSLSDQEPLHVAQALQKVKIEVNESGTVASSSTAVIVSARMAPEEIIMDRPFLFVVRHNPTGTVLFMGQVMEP

SMILES: CC(C)(C)c1ccc(Cn2cc(C(=O)C(=O)O)c3cc(-c4cccc(C(C)(C)C)c4)ccc32)cc1
- IC50 [1]: 10 µM

SMILES: O=C(O)C(=O)c1cn(Cc2ccccc2)c2cc(-c3ccccc3)ccc12
- IC50 [1]: 26 µM

SMILES: CC(C)(C)c1ccc(Cn2cc(C(=O)C(=O)O)c3ccc(-c4ccc(OC(F)(F)F)cc4)cc32)cc1
- IC50 [1]: > 50 µM

SMILES: O=C(O)c1ccc(-n2c(-c3ccccc3)cc3c2CCc2ccccc2-3)cc1O
- IC50 [1]: 13 µM

SMILES: O=C(O)C(=O)c1cn(Cc2ccccc2)c2ccc(-c3ccc(OC(F)(F)F)cc3)cc12 [TIPLASININ]
- bioavailability [2]: 32%
- half-life [3]: 3.73 h
- AUC [4]: ~1510 µg·h/mL
- AUC [5]: ~613 µg·h/mL
- AUC(0-inf) [6]: 20.5 µg·h/mL
- Cmax [7]: 2140 ng/mL
- half-life [8]: 5.42 h
- Cmax [9]: 230 ng/mL
- Cmax [10]: 4950 ng/mL
- half-life [11]: 4.1 h
- half-life [12]: 2.95 h
- AUC at 24 h [13]: 0.96 µg·h/mL
- AUC(0-inf) [14]: 2.45 µg·h/mL
- Occlusion time (Canis familiaris [15]): 71.6 min
- Arterial occlusion (Canis familiaris [16]): 100%
- Spontaneous reperfusion (Canis familiaris [17]): 100%
- Carotid flow reduction (Rattus norvegicus [18]): 47.3%
- Arterial occlusion (Rattus norvegicus [19]): 25%
- Occlusion time (Rattus norvegicus [20]): 50.5 min
- Thrombus weight (Rattus norvegicus [21]): 0.5 mg
- Cmax [22]: 13400 ng/mL
- Coronary flow reduction (Canis familiaris [23]): 66%

SMILES: CC(C)(C)c1ccc(Cn2cc(C(=O)C(=O)O)c3cc(-c4ccc(OC(F)(F)F)cc4)ccc32)cc1
- IC50 [1]: 16 µM

SMILES: O=C(O)C(=O)c1cn(Cc2ccc(F)cc2)c2cc(-c3ccccc3)ccc12
- IC50 [1]: 35 µM

SMILES: O=C(Nc1ccc(Cl)c(Cl)c1)c1ccc(CNc2cc([N+](=O)[O-])ccc2C(=O)O)cc1
- IC50 [1]: 13 µM

SMILES: COc1cccc(-c2ccc3c(c2)c(C(=O)C(=O)O)cn3Cc2ccc(C(C)(C)C)cc2)c1
- IC50 [1]: 21 µM

SMILES: CN(C)CCSc1ccc(/C=c2\[nH]c(=O)/c(=C/c3ccccc3)[nH]c2=O)s1
- IC50 [1]: 8 µM

SMILES: Cc1cccc(-c2ccc3c(c2)c(C(=O)C(=O)O)cn3Cc2ccc(C(C)(C)C)cc2)c1 [ALEPLASININ]
- IC50 [1]: 8.6 µM

SMILES: O=C(O)C(=O)c1cn(Cc2ccccc2)c2cccc(-c3ccc(OC(F)(F)F)cc3)c12
- IC50 [1]: > 50 µM

SMILES: O=C(O)C(=O)c1cn(Cc2ccccc2)c2cc(-c3ccc(OC(F)(F)F)cc3)ccc12
- IC50 [1]: 17 µM
